# An excerpt weighted towards active compounds, which were near 1.6% of everything screened.
# TRAIL sens C8 = viability loss with TRAIL in NB7+C8 cells, primary screen, TRAIL sensitizer project, cell-based, ATPlite luminescence; inhibition (viability loss, TRAIL sensitization), % at 10 µM; 1% of 360,000 active; AID 624354, 2012;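 active = compounds causing at least 50% loss of cell viability in the single-dose screen, relative to plate controls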
# FLuc act counter = FLuc activators, initial screening, artefact control for FLuc-dependent activation tests, biochemical, ATPlite luminescence | 200,000 tested, under 10 active | AID 1027, 2008 | Luciferin 4-monooxygenase (Photinus pyralis), P08659 | ATPlite luciferase biochemical, 10 min; 0 = ATP-free wells, 1 = DMSO control | activation factor at 10 µM;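 active = luciferase activation factor, scaled between plate controls, of at least 2 with compound at 10 µM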
# Target sequence (P08659 whole entry, looked up): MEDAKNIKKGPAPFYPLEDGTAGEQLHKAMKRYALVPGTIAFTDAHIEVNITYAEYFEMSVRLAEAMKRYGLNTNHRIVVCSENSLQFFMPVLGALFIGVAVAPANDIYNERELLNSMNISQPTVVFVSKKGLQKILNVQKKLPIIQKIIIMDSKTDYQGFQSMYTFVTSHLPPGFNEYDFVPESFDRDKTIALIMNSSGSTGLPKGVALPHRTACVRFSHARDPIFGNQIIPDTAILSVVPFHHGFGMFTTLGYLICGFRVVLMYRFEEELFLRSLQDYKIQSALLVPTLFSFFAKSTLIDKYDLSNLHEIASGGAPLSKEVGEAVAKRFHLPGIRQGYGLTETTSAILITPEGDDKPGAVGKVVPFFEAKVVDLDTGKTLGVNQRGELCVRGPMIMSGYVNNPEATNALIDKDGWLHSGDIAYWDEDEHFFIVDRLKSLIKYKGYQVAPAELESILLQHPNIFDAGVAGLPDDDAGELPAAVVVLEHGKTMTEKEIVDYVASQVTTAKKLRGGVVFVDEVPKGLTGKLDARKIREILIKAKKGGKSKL
#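 System: luciferase plus luciferin reagent, cell-free; medium: PBS as buffer for the ATP substrate; dosing: test compounds dosed from 2 mM stocks in 100% DMSO; timing: 10 min post-reagent at room temperature; measured by: luminescence measurement of luciferase light output; evaluation: luciferase activation, seen as luminescence increase over controls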
# PPC-1+TRAIL kill = compounds killing PPC-1 cancer cells with TRAIL present, primary screen, TRAIL potentiator project, ATPLite luminescence, uHTS | 0.41% of 220,000 active | AID 1443, 2008 | PPC-1 cells + TRAIL, ATPLite viability luminescence | cell killing (% activity), % at 4 µM or 5 µM;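 active = cell killing above 50% in the first pass at 4 µM, then a duplicate retest at 5 µM averaging 50% or more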;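 also: plate controls were cells with TRAIL plus DMSO for no effect and medium-only wells lacking cells for full effect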
# FLuc inhib CS = firefly luciferase enzyme inhibitors, primary screen, artefact control for luciferase-based inhibitor screens, biochemical, luminescence, ATPLite | 10 min | inhibition, % at 10 µM | 1.5% of 200,000 active | Luciferin 4-monooxygenase (Photinus pyralis), P08659;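 active = inhibition above about 50% when tested at 10 µM, limit read from the data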
# PPC1 cytotox = cytotoxicity in PPC-1 cells, confirmation, cytotoxicity control for TRAIL apoptosis potentiator project, cell-based, ATP content luminescence; shares compounds with PPC-1+TRAIL kill; PPC-1 viability, ATPlite luminescence, overnight; cytotoxicity, % at 5 µM; 50% of 1,200 active;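 active = reconfirmed compounds whose average cytotoxicity reaches 50% or more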;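 also: 0% = DMSO-treated cells and 100% = wells holding medium but no cells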
# An asterisk follows results filed as active; nt = not tested or not shown.
SMILES,TRAIL sens C8,FLuc act counter,PPC-1+TRAIL kill,FLuc inhib CS,PPC1 cytotox
O=C(Nc1ccc(Cl)c(Cl)c1)c1ccncc1,3,1,8,1,12
Cc1noc(C)c1-c1ccc(C(=O)NCc2cccc(Cl)c2)c2occc12,-3,nt,nt,nt,nt
O=S1(=O)N[C@@H](Cc2ccccc2)COc2cc(N3CCC[C@@H]3CO)ccc21,-1,nt,nt,nt,nt
COc1cccc(-c2csc(N3CCN(C(=S)Nc4ccccc4OC)CC3)n2)c1,-11,1,10,-3,nt
CCn1cnc2cc(NCc3nc4ccccc4n3C)ccc21,38,0.5,5,53*,nt
CC(C)c1ccc(-c2nc3ccccc3s2)cc1,93*,nt,91*,nt,92*
COc1cccc(-c2c(NC(C)=O)n(C)c3ccccc3c2=O)c1,-1,nt,nt,nt,nt
c1cc(-c2nnc3n2CCC3)[nH]n1,-16,1,-4,-1,nt
Nc1nnc(-c2cccnc2)s1,6,1,-2,1,nt
COCCn1c(C)cc(C(=O)COC(=O)c2n[nH]c3ccccc23)c1C,88*,0.1,82*,94*,84*
CCOc1ccc(C(=O)Nc2cc(C)on2)cc1,64*,0.3,47,74*,50*
O=c1c2ccccc2nc2n1CCC2,2,1.1,10,-12,nt
O=C(N/N=C/c1cccc2nccnc12)c1ccccc1O,6,nt,20,nt,nt
CC(=O)N1CCN(Cc2cc(=O)oc3cc(C)c(C)cc23)CC1,-7,nt,nt,nt,nt
COc1ccccc1C(=O)NNC(=S)NC(=O)c1cccs1,-4,nt,nt,nt,nt
O=c1[nH]cnc2scc(-c3ccc(-c4ccccc4)cc3)c12,42,0.4,58*,60*,60*
CCN(CC)CCOc1c(Br)ccc2c1sc1nc3n(c(=O)c12)CCC3,-7,1.1,1,-8,nt
C[N+](C)(C)CCC(=O)N1C/C(=C/c2ccccc2)C(=O)/C(=C\c2ccccc2)C1,-5,nt,nt,nt,nt
O=S(=O)(NCCSc1ccccc1)c1ccc(F)cc1,-5,1,-2,-1,-3
COc1ccc2nc(NC(=O)c3ccccc3C(=O)O)sc2c1,15,nt,nt,nt,nt
NC(=O)c1ccccc1N/C=C/C(=O)c1ccc(Cl)cc1Cl,90*,0,81*,96*,81*
Cc1csc(NC(=O)c2ccc(N3CCCC3=O)cc2)n1,71*,0.1,56*,89*,53*
Cn1cccc1C(=O)C(=O)Nc1cc(Cl)cc(Cl)c1,19,1,25,0,nt
O=C(O)c1cc(N2CCOCC2)nc2ccccc12,6,nt,nt,nt,nt
Cc1ccc(C(=O)/C=C/Nc2ccccc2C(N)=O)cc1,90*,0,93*,97*,93*
SMILES,TRAIL sens C8,FLuc act counter,PPC-1+TRAIL kill,FLuc inhib CS,PPC1 cytotox
Nc1nc(CCl)nc(Nc2ccc3ccccc3c2)n1,95*,nt,96*,nt,95*
Cc1cc(C)nc(NNS(=O)(=O)c2c(F)cc(F)cc2Br)n1,-5,nt,nt,nt,nt
CCc1ccc(-c2ccc(SCC(=O)Nc3nnc(C)s3)nn2)cc1,75*,0.1,74*,85*,71*
O=C(CCCc1ccccc1)c1ccc2c(c1)OCCO2,87*,0,80*,95*,84*
Cc1nc(-c2ccc(NC(=O)C3CCCCC3)cc2)cs1,29,0.6,28,43,nt
CN(Cc1ccccc1)C(=O)COc1ccc(C(C)(C)C)cc1,-10,nt,nt,nt,nt
O=C(Nc1nnc(-c2cc(Cl)ccc2Cl)o1)c1ccco1,52*,nt,nt,nt,nt
Cc1cc(S(=O)(=O)Cc2noc(-c3c(C)noc3C)n2)c(C)cc1Cl,-1,nt,-13,nt,nt
COc1ccc(CC(N)c2csc(NC(=O)Nc3ccccc3Oc3ccccc3)n2)cc1 (configuration not stated),43,nt,nt,nt,nt
CC1(C)CC(=O)C=C(NNC(=O)c2ccccc2O)C1,71*,0.1,79*,91*,75*

# High-throughput results as filed in PubChem BioAssay.
